28 molecules from ChEMBL document CHEMBL1128243, “Three-dimensional quantitative structure-activity relationships of sulfonamide endothelin inhibitors” (J Med Chem, 1995) can be followed below.

This assay has as its target T1, Endothelin-1 receptor (Rattus norvegicus, UniProt P26684).
T1 sequence (P26684 whole entry): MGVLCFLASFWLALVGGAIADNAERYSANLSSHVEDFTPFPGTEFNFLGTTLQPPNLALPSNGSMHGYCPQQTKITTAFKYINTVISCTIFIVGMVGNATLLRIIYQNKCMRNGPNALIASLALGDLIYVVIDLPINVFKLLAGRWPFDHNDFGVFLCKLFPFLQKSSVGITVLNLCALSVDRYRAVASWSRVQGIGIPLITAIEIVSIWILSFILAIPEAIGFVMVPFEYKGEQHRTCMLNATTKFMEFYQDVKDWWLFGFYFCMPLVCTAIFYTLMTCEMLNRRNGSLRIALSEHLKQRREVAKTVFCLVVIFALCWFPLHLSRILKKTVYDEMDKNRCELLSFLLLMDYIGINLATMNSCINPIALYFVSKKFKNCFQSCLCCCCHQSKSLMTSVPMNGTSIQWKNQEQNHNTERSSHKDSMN
The assay can be described thus: Inhibition of [125I]endothelin-l binding to endothelin A receptor of rat thoracic aorta smooth muscle cells. The format is tissue-based. The gist of the method: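 Membranes from A10 rat thoracic aorta smooth muscle cells (cultured, trypsin-detached, stored at -70 °C, then thawed, homogenized and centrifuged to a membrane pellet). Samples filtered through glass fiber filters and washed, then filter-retained radioactivity counted.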

As for `Cc1noc(NS(=O)(=O)c2ccc3c(N)cccc3c2)c1C`, the IC50 (as a rule, the concentration needed to halve the response being measured) came out at 24000 nM.
On to `Cc1onc(NS(=O)(=O)c2cccc3c(N(C)C)cccc23)c1C`, for which the IC50 was 15 nM.
Then `CC(=O)Nc1cccc2ccc(S(=O)(=O)Nc3onc(C)c3C)cc12`, with 27500 nM; and `Cc1noc(NS(=O)(=O)c2cccc3ccc(N)cc23)c1C`, with 1450 nM; and `CC(=O)Nc1ccc(S(=O)(=O)Nc2onc(C)c2C)c2ccccc12`, with 3400 nM.
`Cc1noc(NS(=O)(=O)c2cccc3ccccc23)c1C` yielded an IC50 of 3100 nM.
For `Cc1noc(NS(=O)(=O)c2cccc3cc(N(C)C)ccc23)c1C`, the IC50 was 840 nM.
On to `CC(=O)Nc1ccc2c(S(=O)(=O)Nc3onc(C)c3C)cccc2c1`, for which the IC50 was found to be 1300 nM.
Then `Cc1cc(NS(=O)(=O)c2ccc(O)cc2)no1`, with 53000 nM; and `Cc1noc(NS(=O)(=O)c2ccc3ccc(N)cc3c2)c1C`, with 10000 nM.
`Cc1noc(NS(=O)(=O)c2cccc3cc(N)ccc23)c1C` had an IC50 of 2400 nM. Against the preceding molecule, the IC50 is about 4.2-fold lower.
Then `Cc1noc(NS(=O)(=O)c2ccc3ccc(N(C)C)cc3c2)c1C`, with 1400 nM; and `Cc1noc(NS(=O)(=O)c2cccc3c(N(C)C(C)C)cccc23)c1C`, with 4 nM; and `Cc1noc(NS(=O)(=O)c2ccc3cccc(N)c3c2)c1C`, with 9800 nM.
`Cc1noc(NS(=O)(=O)c2ccc(N)c3ccccc23)c1C` yielded an IC50 of 3500 nM.
Then `Cc1noc(NS(=O)(=O)c2cccc(N)c2)c1C`, with 1300 nM; and `Cc1noc(NS(=O)(=O)c2cccc3ccc(N(C)C)cc23)c1C`, with 5600 nM.
`CC(=O)Nc1ccc2ccc(S(=O)(=O)Nc3onc(C)c3C)cc2c1` had an IC50 of 42000 nM. This IC50 lies about 7.5-fold higher than the previous one.
`Cc1noc(NS(=O)(=O)c2ccc3cccc(N(C)C)c3c2)c1C` yielded an IC50 of 31500 nM.
The result for `Cc1noc(NS(=O)(=O)c2ccc3cc(N)ccc3c2)c1C` reads 600 nM; that for `CCNc1ccc(S(=O)(=O)Nc2onc(C)c2C)cc1`, 5000 nM.
Then `Cc1noc(NS(=O)(=O)c2ccc(N(C)C)cc2)c1C`, with 84000 nM.
Molecule `CC(=O)Nc1cccc2c(S(=O)(=O)Nc3noc(C)c3C)cccc12` displayed a concentration for half-maximal inhibition (IC50) of 16 nM.
The result for `Cc1onc(NS(=O)(=O)c2ccc(N)cc2)c1Br` reads 510 nM.
In turn, `Cc1noc(NS(=O)(=O)c2cccc3c(NC(C)C)cccc23)c1C` yielded an IC50 of 5 nM.
The result for `CC(=O)Nc1ccc2cc(S(=O)(=O)Nc3onc(C)c3C)ccc2c1` reads 3800 nM; that for `Cc1noc(NS(=O)(=O)c2cccc3c(N(C)C)cccc23)c1C` [BMS-182874], 15 nM; that for `Cc1onc(NS(=O)(=O)c2ccc(N)cc2)c1C` [SULFATROXAZOLE], 260 nM.
